Substitutions are numbered along the chain they refer to. “Also recorded” adds a separate entry of the source. Where two headings read alike, the source gives them in different places. Peptide text beside a SMILES is read from it.
Key:
[1] = biological target: T1, hTas1R2/hTas1R3 (Homo sapiens, UniProt Q8TE23); assay: Ca2+ mobilization, wild type human sweet taste receptor; assay type: cell-based; conditions: for response in dose-response experiment: HEK293E cells with Gα16-gust44; for Bottom (B) of sigmoid dose-response fit / Top (T) of sigmoid dose-response fit: ΔF/F normalized to maximum response of hTas1R2/hTas1R3 to neotame
T1 sequence (Q8TE23 20-839): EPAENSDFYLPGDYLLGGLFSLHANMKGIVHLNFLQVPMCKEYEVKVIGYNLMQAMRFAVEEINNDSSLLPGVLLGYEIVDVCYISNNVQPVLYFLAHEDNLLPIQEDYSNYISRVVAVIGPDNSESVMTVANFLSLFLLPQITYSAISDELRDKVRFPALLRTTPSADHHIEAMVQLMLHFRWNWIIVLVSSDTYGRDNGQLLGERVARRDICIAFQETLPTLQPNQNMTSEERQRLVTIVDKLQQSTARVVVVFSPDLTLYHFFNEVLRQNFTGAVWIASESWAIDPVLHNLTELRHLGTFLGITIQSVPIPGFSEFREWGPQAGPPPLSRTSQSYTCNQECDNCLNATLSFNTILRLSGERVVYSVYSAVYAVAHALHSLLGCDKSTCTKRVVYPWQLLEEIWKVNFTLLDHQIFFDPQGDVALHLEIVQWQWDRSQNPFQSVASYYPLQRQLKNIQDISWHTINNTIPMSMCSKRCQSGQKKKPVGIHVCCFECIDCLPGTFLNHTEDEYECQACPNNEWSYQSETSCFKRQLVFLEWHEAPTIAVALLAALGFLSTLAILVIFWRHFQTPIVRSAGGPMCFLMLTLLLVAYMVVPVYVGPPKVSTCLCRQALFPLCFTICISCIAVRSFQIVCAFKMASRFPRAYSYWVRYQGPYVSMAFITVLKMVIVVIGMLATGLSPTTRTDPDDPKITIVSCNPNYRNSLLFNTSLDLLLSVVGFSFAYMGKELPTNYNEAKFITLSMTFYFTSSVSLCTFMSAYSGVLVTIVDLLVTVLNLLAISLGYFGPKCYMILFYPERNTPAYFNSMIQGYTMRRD
T1 sequence (Q7RTX0 21-852 partner): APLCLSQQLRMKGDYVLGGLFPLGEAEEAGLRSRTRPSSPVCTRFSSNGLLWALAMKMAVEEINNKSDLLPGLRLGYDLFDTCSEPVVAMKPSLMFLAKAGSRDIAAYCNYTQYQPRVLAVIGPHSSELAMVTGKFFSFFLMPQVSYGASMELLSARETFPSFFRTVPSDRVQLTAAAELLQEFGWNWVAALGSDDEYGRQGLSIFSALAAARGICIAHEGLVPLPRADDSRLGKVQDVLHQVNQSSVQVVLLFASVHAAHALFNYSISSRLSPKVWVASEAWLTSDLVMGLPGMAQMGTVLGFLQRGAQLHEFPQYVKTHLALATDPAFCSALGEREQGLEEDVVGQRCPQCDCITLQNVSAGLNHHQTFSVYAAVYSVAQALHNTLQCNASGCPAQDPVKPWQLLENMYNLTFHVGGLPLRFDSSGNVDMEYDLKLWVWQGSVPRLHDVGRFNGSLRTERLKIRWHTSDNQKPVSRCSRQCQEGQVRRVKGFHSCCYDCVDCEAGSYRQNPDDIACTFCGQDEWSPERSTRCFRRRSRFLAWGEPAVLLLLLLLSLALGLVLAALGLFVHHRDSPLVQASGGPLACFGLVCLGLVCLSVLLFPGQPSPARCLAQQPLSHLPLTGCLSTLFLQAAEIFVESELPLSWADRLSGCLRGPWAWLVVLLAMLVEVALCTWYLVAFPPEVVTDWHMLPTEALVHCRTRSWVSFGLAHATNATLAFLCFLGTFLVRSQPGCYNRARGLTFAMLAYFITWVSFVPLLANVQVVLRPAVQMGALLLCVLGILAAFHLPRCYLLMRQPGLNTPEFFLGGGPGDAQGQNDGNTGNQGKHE
In short: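 HEK293E cells (Opti-MEM, 5% FBS, 37°C) were seeded at 50,000/well and cotransfected with Tas1R plasmids and Gα16-gust44 (0.06 μg each per well). Medium changed at 20 h; assayed 24 h later after 1 h loading with 3 μm Fluo-4 AM in HBSS/20 mm HEPES. Fluorescence (ex 488/em 525 nm) read 2 s apart; tastant added at 30 s, 150 s further. Peak ΔF/F sigmoid-fitted; three independent experiments.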

[2] = biological target: T2, hTas1R2:S40T/I67S/D142E+hTas1R3 (Homo sapiens, UniProt Q8TE23, D142E/I67S/S40T); assay: Ca2+ mobilization, mutated human receptor; assay type: cell-based; conditions: for calcium response to sweetener: aspartame 10mM, neotame 1mM, sucralose 2 mM, compared with hTas1R2/hTas1R3; for response in dose-response experiment: versus hTas1R2+hTas1R3
T2 sequence (Q8TE23 20-839 S40T/I67S/D142E): T1 sequence (Q8TE23 20-839) with S21T, I48S, D123E
T2 sequence (Q7RTX0 21-852 partner): T1 sequence (Q7RTX0 21-852 partner)

[3] = biological target: smTas1R2:T40S/S67I/E142D+smTas1R3 (Saimiri sciureus, UniProt A3QP08, E142D/S67I/T40S); assay: Ca2+ mobilization, mutated squirrel monkey receptor; assay type: cell-based, squirrel monkey (Saimiri sciureus); conditions: for calcium response to sweetener: aspartame 10mM, neotame 1mM, sucralose 2 mM, compared with smTas1R2/smTas1R3; for response in dose-response experiment: versus smTas1R2+smTas1R3; for Bottom (B) of sigmoid dose-response fit / Top (T) of sigmoid dose-response fit: ΔF/F normalized to maximum response of hTas1R2/hTas1R3 to neotame
smTas1R2:T40S/S67I/E142D+smTas1R3, sequence (A3QP08 20-834 T40S/S67I/E142D): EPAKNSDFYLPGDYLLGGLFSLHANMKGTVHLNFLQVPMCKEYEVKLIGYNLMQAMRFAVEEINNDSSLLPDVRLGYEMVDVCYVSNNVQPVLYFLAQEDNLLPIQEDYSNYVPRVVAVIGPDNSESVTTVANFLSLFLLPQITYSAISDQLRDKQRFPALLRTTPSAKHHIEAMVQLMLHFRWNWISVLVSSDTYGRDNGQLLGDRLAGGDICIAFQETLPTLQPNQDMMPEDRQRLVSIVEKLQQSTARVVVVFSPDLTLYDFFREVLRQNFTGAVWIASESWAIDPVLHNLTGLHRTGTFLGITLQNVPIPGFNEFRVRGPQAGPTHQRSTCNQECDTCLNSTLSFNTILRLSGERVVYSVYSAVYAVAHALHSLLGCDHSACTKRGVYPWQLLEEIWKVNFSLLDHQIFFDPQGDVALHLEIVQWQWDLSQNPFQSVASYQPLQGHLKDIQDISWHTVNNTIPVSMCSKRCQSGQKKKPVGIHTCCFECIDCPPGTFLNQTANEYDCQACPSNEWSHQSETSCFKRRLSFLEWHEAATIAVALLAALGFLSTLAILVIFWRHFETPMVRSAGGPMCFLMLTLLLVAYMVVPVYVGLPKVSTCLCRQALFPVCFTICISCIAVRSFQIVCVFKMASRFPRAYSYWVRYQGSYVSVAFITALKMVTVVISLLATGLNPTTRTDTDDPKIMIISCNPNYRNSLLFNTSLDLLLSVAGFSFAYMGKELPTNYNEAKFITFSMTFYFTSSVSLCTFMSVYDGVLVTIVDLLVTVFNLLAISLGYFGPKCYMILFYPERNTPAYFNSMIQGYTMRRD

[4] = cited from earlier work
[5] = HEK293E cells with Gα16-gust44, dose-response, calcium mobilization
[6] = ΔF/F normalized to maximum response of hTas1R2/hTas1R3 to neotame

Compound	EC50 [1] [mM]	response in dose-response experiment [1]	Bottom (B) of sigmoid dose-response fit [1]	Top (T) of sigmoid dose-response fit [1]	calcium response to sweetener [2]	response in dose-response experiment ([2]; dose-response)	EC50 [3] [mM]	calcium response to sweetener [3]	response in dose-response experiment ([3]; dose-response)	Bottom (B) of sigmoid dose-response fit [3]	Top (T) of sigmoid dose-response fit [3]	sweet potency relative to sucrose ([4]; ref Meguro et al., 2000) [times]	EC50 [2, 5] [mM]	Bottom (B) of sigmoid dose-response fit [2, 6]	Top (T) of sigmoid dose-response fit [2, 6]	EC50 [3, 5] [mM]	sweetness relative to aspartame ([4]; ref Garbow et al., 2001)
COC(=O)[C@H](Cc1ccccc1)NC(=O)[C@@H](N)CC(=O)O [aspartame, L-α-aspartly-L-phenylalanine methyl ester] (H-Asp-Phe-OMe)	5	good response	7.074	73.32	greatly impaired responsiveness	no responses	1.2	significant responses	good response	−2.882	32.61	200					
COC(=O)[C@H](Cc1ccccc1)NC(=O)[C@H](CC(=O)O)NCCC(C)(C)C [neotame]		good response	−165.1	92.82	greatly impaired responsiveness; also recorded: almost completely abolished	weaker responses		significant responses	good responses	−4.671	51.73		12	−1.486	39.87	0.28	about 40 times

Reference: PMC3149845 (The Journal of neuroscience : the official journal of the …, 2011)
